Laboratory results taken from paper PMC3100417 (Biomaterials, 2011).

Tests used:
[1] = cited from earlier work
radiolabeled lipoplexes = assay: DNA binding and release of lipoplexes to hydrogel surfaces; conditions: for amount of bound DNA retained: release study, by day 6
Summary of the method: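 Cell-free hydrogels carrying 5 mM RDG, KDKG, K4 or K8 peptide, washed immediately and after 1 h swelling in uDMEM. Radiolabelled TransFast–plasmid lipoplexes in uDMEM added at 2 µg DNA/well for 2 h at room temperature. Unbound solution removed and scintillation-counted. Gels washed twice with uDMEM immediately and at 2, 4 and 6 h, then sampled periodically with replacement for 6 days. Counts converted to DNA via standard curve.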

Recombinant rat β-NGF = Recombinant rat β-NGF (Rattus norvegicus, UniProt P25427); assay: NGF binding and release from hydrogels; conditions: for NGF remaining in solution after incubation: 10 ng/well NGF in uDMEM, 2 h, ELISA, 10% PEG hydrogels, 5 mM peptide; for release of NGF from hydrogels: monitored over 48 h after initial binding
Summary of the method: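 Recombinant rat β-NGF at 0.05 µg/mL final in uDMEM added. Media collected with replacement at 2, 4, 6, 24 and 48 h and stored at −80 °C. Sandwich ELISA gave bound NGF and cumulative release.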

Chain of Recombinant rat β-NGF (P25427 122-241): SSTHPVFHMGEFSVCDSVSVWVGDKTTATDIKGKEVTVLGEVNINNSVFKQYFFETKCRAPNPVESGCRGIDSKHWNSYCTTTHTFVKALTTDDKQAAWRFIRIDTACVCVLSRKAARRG

mean quantity of vector bound, greater than KDKG and RDG conditions (radiolabeled lipoplexes; throughout the 6-day release study) | NGF remaining in solution after incubation (Recombinant rat β-NGF) [ng] | amount of bound DNA retained (radiolabeled lipoplexes) [%] | Substance | diffusivity of NGF, DN [1] | rate constant for NGF degradation, kdeg ([1]; in buffered solution) [s⁻¹] | release of NGF from hydrogels (Recombinant rat β-NGF)
– | – | – | NGF: nerve growth factor protein | 12 × 10^−7 cm^2/s | 4.83e-05 | –
approximately 5% | 3.4 | – | GCGKKKK [K4] | – | – | intermediate between the RDG and K8 conditions
– | 3.8 | 20 | GCGYGRDGSPG [reference compound] | – | – | –
– | 3.2 | 41 | GCGYGKKKKKKKK [K8] | – | – | lowest
